# Experimental data reported in ChEMBL document CHEMBL3352121, “Modulation of Activity Profiles for Largazole-Based HDAC Inhibitors through Alteration of Prodrug Properties” (ACS Med Chem Lett, 2014).
# Calls of active or inactive are those of the source. The rule behind the calls is not given here.
# Key:
# [1] = tested on: HCT-116; assay: In vivo inhibition of HDAC in tumor of human HCT116 cells xenografted nu/nu mouse assessed as increase in histone hyperacetylation at 50 mg/kg, ip after 4 hrs by immunoblotting method; format: functional, organism-based; parameters: dose 50 mg/kg
# Outline: (§1)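 HCT116 xenograft mice were dosed intraperitoneally at 10 or 50 mg/kg. Tumors were excised after 4, 12 and 24 h, n = 2. Histone hyperacetylation in tumor tissue was assessed by immunoblotting.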
# [2] = target: Histone deacetylase (Homo sapiens) (UniProt Q13547+O15379+Q9UBN7+Q92769+Q9UQL6+Q8WUI4+Q9BY41+Q96DB2+P56524+Q9UKV0+Q969S8); assay: Inhibition of HDAC in human HCT116 cells assessed as increase in histone H3 (Lys9/14) hyperacetylation after 8 to 24 hrs by immunoblotting method; format: cell-based; conditions: HCT-116
# Outline: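 HCT116 cells were treated across a dose range. Cellular HDAC inhibition was read as histone H3 (Lys9/14) hyperacetylation by immunoblot at 8 and 24 h post-treatment.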
# [3] = Drug metabolism in tumor of human HCT116 cells xenografted nu/nu mouse assessed as time for maximum largazole thiol level at 10 mg/kg, ip by HPLC-MS method; format: ADME, organism-based, Neoplasm, HCT-116; parameters: dose 10 mg/kg, route intraperitoneal; conditions: in vivo
# [4] = Drug metabolism in human HCT116 cells protein lysate solution assessed as largazole thiol formation at 25 ug/mL after 30 mins by HPLC-MS method; format: ADME, cell-based; conditions: hct-116, 0.5 h
# [5] = tested on: Serum; assay: Drug metabolism in mouse serum assessed as largazole thiol formation after 0.25 to 1440 mins by HPLC-MS method; format: ADME, cell-free
# [6] = Drug metabolism in tumor of human HCT116 cells xenografted nu/nu mouse assessed largazole thiol formation at 50 mg/kg, po by HPLC-MS method; conditions: in vivo
# [7] = tested on: HCT-116; assay: In vivo inhibition of HDAC in tumor of human HCT116 cells xenografted nu/nu mouse assessed as increase in histone hyperacetylation at 50 mg/kg, ip after 4 to 24 hrs by immunoblotting method; format: functional, organism-based; parameters: dose 50 mg/kg; outline: as §1
# [8] = Drug metabolism in tumor of human HCT116 cells xenografted nu/nu mouse assessed as time for maximum largazole thiol level at 50 mg/kg, ip by HPLC-MS method; format: ADME, organism-based, Neoplasm, HCT-116; parameters: dose 50 mg/kg, route intraperitoneal; conditions: in vivo
# [9] = tested on: HCT-116; assay: In vivo inhibition of HDAC in tumor of human HCT116 cells xenografted nu/nu mouse assessed as increase in histone hyperacetylation at 50 mg/kg, po after 4 to 12 hrs by immunoblotting method; format: functional, organism-based; parameters: dose 50 mg/kg
# Outline: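 Mice bearing HCT116 xenografts were dosed intraperitoneally at 10 or 50 mg/kg, or orally at 50 mg/kg. Tumors were excised at 4, 12 and 24 h. Histone hyperacetylation in the tumors was assessed by immunoblot, n = 2.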
# [10] = tested on: HCT-116; assay: In vivo inhibition of HDAC in tumor of human HCT116 cells xenografted nu/nu mouse assessed as increase in histone hyperacetylation at 10 mg/kg, ip after 4 to 24 hrs by immunoblotting method; format: functional, organism-based; parameters: dose 10 mg/kg; outline: as §1
# [11] = target: T1, Histone deacetylase 7 (Homo sapiens) (UniProt Q8WUI4); assay: Inhibition of HDAC7 (unknown origin) at 1 uM incubated for 30 mins in presence of BSA and DTT by fluorescence assay
# T1 sequence (whole entry): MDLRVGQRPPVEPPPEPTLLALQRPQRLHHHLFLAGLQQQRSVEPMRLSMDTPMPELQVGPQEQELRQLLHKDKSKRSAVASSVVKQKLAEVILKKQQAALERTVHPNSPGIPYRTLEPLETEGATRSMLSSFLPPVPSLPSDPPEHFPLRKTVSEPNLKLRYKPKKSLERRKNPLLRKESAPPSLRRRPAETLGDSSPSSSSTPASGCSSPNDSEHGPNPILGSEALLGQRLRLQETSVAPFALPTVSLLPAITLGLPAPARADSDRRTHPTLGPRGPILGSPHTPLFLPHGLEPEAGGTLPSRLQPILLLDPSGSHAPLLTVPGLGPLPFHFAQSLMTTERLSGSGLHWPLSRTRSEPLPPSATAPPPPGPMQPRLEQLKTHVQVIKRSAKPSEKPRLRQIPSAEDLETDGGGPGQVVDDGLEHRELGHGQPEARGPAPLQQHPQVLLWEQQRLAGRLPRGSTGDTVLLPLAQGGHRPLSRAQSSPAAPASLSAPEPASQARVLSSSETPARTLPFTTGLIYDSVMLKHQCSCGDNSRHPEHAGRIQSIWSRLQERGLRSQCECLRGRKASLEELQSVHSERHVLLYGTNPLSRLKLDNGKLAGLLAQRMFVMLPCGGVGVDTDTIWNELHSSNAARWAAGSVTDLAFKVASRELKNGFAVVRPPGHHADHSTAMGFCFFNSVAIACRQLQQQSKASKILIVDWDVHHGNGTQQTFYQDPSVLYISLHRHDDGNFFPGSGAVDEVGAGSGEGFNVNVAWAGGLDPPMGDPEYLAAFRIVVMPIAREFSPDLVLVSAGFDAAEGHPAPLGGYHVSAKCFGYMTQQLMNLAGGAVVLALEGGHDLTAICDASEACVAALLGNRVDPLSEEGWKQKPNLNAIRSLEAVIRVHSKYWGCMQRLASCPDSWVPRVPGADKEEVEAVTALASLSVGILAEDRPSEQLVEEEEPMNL
# Outline: (§2)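 Purified HDAC isoforms were tested up to a maximum of 1 μM. IC50 values are averages of duplicate experiments. Disulfide compounds were pretreated with DTT to reduce the disulfide bond.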
# [12] = target: Histone deacetylase 9 (Homo sapiens, UniProt Q9UKV0); assay: Inhibition of HDAC9 (unknown origin) at 1 uM incubated for 30 mins in presence of BSA and DTT by fluorescence assay; outline: as §2
# [13] = target: T2, Histone deacetylase 8 (Homo sapiens) (UniProt Q9BY41); assay: Inhibition of HDAC8 (unknown origin) at 1 uM incubated for 30 mins in presence of BSA and DTT by fluorescence assay; outline: as §2
# T2 sequence (whole entry): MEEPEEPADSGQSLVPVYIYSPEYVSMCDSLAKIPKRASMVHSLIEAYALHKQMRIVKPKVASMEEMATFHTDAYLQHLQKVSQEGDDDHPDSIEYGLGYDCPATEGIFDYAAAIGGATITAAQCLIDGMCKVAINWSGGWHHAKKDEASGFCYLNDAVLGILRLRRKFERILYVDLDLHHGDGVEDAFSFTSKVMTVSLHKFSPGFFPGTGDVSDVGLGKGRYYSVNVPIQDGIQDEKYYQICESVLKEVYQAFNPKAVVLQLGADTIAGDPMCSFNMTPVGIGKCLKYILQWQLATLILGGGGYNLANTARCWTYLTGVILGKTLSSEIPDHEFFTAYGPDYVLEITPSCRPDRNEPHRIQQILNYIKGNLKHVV
# [14] = target: T3, Polyamine deacetylase HDAC10 (Homo sapiens, UniProt Q969S8); assay: Inhibition of HDAC10 (unknown origin) incubated for 30 mins in presence of BSA and DTT by fluorescence assay; outline: as §2
# T3 sequence (Q969S8 whole entry): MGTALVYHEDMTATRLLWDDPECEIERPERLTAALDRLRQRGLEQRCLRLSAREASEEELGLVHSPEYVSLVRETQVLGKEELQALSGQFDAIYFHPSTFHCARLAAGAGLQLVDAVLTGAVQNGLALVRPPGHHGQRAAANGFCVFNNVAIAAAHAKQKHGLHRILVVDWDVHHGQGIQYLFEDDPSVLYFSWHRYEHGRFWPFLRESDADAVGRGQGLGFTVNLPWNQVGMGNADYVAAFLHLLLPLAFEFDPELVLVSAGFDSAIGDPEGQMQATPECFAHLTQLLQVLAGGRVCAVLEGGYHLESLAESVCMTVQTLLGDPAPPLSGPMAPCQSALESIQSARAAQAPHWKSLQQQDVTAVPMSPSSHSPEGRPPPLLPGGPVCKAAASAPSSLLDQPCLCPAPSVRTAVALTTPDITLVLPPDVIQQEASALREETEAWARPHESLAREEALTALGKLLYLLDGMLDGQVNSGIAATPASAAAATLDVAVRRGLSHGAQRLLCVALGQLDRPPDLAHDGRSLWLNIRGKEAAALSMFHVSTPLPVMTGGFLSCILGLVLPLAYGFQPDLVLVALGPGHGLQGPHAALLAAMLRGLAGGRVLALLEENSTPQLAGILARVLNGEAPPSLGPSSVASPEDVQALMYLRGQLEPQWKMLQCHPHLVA
# [15] = target: Histone deacetylase 1 (Homo sapiens, UniProt Q13547); assay: Inhibition of HDAC1 (unknown origin) incubated for 30 mins in presence of BSA and DTT by fluorescence assay
# [16] = target: T4, Protein deacetylase HDAC6 (Homo sapiens) (UniProt Q9UBN7); conditions: 1 uM
# T4 sequence (whole entry): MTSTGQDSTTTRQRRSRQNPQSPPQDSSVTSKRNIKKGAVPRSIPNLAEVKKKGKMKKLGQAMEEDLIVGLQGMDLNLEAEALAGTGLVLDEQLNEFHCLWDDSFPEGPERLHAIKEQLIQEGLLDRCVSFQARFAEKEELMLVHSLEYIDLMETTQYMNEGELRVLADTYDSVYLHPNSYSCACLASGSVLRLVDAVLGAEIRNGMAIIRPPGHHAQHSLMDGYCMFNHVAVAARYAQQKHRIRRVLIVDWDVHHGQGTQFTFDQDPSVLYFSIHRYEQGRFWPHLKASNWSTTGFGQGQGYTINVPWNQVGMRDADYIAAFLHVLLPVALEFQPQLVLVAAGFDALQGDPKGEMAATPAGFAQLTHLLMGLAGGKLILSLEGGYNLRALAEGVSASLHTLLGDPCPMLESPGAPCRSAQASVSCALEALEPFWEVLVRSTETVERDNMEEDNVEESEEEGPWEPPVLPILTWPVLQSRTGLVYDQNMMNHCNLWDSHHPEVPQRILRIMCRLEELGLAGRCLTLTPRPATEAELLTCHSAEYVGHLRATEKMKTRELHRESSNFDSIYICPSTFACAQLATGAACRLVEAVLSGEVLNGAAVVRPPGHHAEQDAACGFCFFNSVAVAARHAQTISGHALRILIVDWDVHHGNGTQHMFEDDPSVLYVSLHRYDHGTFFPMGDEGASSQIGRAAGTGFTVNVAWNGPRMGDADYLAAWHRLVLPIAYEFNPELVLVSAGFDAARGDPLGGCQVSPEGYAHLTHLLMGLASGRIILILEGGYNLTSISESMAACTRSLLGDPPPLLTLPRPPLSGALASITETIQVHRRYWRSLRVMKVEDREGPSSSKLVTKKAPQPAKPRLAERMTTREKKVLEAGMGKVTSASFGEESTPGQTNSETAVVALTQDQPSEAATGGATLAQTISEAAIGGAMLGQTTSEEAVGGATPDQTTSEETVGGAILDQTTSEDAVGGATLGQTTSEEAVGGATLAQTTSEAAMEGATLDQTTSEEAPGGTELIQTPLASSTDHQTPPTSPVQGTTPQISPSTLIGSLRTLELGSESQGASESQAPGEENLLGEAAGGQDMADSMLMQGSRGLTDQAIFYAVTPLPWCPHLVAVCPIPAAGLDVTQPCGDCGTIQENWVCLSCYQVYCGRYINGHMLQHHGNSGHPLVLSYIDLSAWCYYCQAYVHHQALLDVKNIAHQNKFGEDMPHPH
# [17] = target: Histone deacetylase 5 (Homo sapiens, UniProt Q9UQL6); assay: Inhibition of HDAC5 (unknown origin) at 1 uM incubated for 30 mins in presence of BSA and DTT by fluorescence assay; outline: as §2
# Sequence of Histone deacetylase 5 (Q9UQL6 whole entry): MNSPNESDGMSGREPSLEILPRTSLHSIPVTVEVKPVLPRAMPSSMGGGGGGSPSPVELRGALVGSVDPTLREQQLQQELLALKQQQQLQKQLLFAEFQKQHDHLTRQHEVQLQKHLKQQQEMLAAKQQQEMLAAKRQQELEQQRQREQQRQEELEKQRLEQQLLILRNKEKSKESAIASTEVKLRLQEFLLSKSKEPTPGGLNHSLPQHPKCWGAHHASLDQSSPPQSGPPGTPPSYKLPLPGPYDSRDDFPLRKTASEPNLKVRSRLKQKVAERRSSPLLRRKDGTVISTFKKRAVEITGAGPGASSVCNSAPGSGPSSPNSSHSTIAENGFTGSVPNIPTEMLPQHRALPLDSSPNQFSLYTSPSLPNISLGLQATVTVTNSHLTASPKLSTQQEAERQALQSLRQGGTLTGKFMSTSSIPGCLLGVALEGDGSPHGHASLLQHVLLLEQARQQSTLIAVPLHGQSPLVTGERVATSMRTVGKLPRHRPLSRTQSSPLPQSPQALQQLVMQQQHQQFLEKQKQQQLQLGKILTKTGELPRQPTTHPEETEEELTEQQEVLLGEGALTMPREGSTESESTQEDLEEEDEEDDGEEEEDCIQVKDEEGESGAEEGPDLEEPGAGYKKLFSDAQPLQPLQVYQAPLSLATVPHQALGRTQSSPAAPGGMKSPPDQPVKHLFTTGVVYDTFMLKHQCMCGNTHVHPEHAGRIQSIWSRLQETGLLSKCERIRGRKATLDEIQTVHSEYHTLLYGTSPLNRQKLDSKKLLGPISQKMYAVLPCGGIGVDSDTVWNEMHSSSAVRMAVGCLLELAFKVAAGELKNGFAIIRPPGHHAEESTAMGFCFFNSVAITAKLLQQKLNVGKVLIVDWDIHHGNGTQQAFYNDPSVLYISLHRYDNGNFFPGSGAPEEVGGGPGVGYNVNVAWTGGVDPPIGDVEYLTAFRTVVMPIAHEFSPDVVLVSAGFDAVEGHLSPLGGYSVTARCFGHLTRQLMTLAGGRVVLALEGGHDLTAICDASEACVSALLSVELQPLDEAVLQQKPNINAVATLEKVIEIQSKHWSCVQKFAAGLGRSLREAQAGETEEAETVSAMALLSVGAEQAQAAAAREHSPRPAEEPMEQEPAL
# Sequence of Histone deacetylase 9 (Q9UKV0 whole entry): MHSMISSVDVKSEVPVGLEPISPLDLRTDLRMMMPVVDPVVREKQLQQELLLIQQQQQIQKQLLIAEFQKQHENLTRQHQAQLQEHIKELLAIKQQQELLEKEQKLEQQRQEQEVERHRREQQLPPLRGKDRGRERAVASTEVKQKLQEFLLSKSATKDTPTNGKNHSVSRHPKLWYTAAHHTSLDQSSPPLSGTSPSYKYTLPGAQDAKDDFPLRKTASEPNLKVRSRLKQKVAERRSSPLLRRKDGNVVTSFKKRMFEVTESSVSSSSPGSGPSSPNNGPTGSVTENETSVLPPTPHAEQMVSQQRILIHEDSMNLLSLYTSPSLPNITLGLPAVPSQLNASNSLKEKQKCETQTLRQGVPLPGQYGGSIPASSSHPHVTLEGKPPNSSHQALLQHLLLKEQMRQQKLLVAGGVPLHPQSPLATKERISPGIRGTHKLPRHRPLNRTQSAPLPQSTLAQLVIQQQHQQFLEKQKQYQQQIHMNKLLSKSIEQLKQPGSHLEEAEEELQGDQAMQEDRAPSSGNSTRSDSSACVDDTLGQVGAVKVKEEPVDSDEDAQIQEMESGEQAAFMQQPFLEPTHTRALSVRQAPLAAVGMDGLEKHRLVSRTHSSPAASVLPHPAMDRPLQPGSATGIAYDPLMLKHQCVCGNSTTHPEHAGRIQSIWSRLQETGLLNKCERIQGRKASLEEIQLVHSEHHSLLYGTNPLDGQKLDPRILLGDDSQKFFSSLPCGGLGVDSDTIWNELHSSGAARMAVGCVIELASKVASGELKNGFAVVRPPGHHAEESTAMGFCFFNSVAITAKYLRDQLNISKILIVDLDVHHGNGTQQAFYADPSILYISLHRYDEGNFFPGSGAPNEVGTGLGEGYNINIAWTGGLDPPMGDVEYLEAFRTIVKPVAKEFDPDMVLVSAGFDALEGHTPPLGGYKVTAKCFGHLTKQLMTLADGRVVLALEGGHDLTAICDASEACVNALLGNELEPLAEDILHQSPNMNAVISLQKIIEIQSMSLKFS
# Sequence of Histone deacetylase 1 (Q13547 whole entry): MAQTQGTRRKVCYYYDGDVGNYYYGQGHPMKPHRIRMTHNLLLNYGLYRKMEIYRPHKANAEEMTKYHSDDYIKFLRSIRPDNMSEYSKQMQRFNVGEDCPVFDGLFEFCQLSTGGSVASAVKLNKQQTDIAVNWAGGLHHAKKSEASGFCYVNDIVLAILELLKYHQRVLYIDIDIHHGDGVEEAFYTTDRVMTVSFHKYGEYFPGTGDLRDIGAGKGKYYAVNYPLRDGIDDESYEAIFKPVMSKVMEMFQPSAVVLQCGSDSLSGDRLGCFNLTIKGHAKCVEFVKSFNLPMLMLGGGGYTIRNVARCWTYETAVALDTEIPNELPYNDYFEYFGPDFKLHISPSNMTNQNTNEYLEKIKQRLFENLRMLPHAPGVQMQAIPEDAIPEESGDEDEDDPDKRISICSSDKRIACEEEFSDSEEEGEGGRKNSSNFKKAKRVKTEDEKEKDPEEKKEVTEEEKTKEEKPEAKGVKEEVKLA
inhibition [11] [%],inhibition [12] [%],inhibition [13] [%],IC50 [14] [nM],IC50 [15] [nM],inhibition [16] [%],inhibition [17] [%],SMILES,inhibition [1],inhibition [2],Tmax [3] [h],Drug metabolism [4],Drug metabolism [5],Drug metabolism [6],inhibition [7],Tmax [8] [h],inhibition [9],inhibition [10]
–,–,–,–,–,–,–,CCCCCCCC(=O)SCC/C=C/[C@@H]1CC(=O)NCc2nc(cs2)C2=N[C@@](C)(CS2)C(=O)N[C@@H](C(C)C)C(=O)O1 [LARGAZOLE],Active,Dose-dependent effect,4,metabolite_detected,metabolite_detected,metabolite_detected,Active,4,Active,Active
34,45,36,0.9,0.8,45,22,C/C=C1\NC(=O)[C@H]2CSSCC/C=C/[C@H](CC(=O)N[C@H](C(C)C)C(=O)N2)OC(=O)[C@H](C(C)C)NC1=O [ROMIDEPSIN],–,–,–,–,–,–,–,–,–,–
